Data reported in ChEMBL document CHEMBL1148871, “Novel potent antimitotic heterocyclic ketones: synthesis, antiproliferative activity, and structure-activity relationships” (Bioorg Med Chem Lett, 2007).
Values belong to the molecule of their own block, whether it stands above or below them.

Key:
[1] = Antiproliferative activity against human DND1 cells; type: functional, cell-based
PC-3 = assay: Antiproliferative activity against human PC3 cells; type: functional, cell-based
Bel-7402 = assay: Antiproliferative activity against human Bel7402 cells; type: functional, cell-based
MCF7 = assay: Antiproliferative activity against human MCF7 cells; type: functional, cell-based
CCRF-CEM = assay: Antiproliferative activity against human CEM cells; type: functional, cell-based
MOLT-3 = assay: Antiproliferative activity against human Molt3 cells; type: functional, cell-based
DU-145 = assay: Antiproliferative activity against human DU145 cells; type: functional, cell-based
Tubulin (Homo sapiens) [2] = target: T1, Tubulin (Homo sapiens) (UniProt P68371+Q9H4B7+P0DPH7+P68366+Q13509+Q71U36+P04350+Q3ZCM7+P07437+P68363+Q9BQE3+Q6PEY2+Q13885+Q9BVA1+Q9BUF5); assay: Inhibition of tubulin polymerization; type: protein-complex assay
In short: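 Purified […] in reaction buffer with GTP and Mg²⁺ was incubated for assembly with or without test compound (1–5 uM), with vincristine or paclitaxel (20 uM) as controls. Assembly was read as OD at 340 nm every 2 min. Each point is the mean of two independent experiments.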

Tubulin (Homo sapiens) [3] = target: T1, Tubulin (Homo sapiens); assay: Inhibition of tubulin polymerization at 20 uM; type: protein-complex assay

Structure (SMILES): COc1cc([C@@H]2c3cc4c(cc3C(O)[C@H]3COC(=O)[C@H]23)OCO4)cc(OC)c1OC (single isomer, unassigned) [PODOFILOX]
IC50 [1]: 12 nM

Structure (SMILES): COc1ccc(C(=O)c2ccc3c(ccn3C)c2)c(OC)n1
IC50 (CCRF-CEM): 1010 nM

Structure (SMILES): COc1ccc(OC)c(C(=O)c2ccc3c(ccn3C)c2)c1
IC50 (CCRF-CEM): 2370 nM

Structure (SMILES): COc1ccc(C(=O)c2ccc3c(ccn3C)c2)cc1OC
IC50 (CCRF-CEM): 1690 nM

Structure (SMILES): COc1ccc(/C=C\c2cc(OC)c(OC)c(OC)c2)cc1O [COMBRETASTATIN A4]
IC50 [1]: 2.5 nM

Structure (SMILES): COc1cc(C(=O)c2ccc3occc3c2)cc(OC)c1OC
IC50 (CCRF-CEM): 288 nM

Structure (SMILES): COc1ccc(C(=O)c2ccc3c(ccn3C)c2)cc1
IC50 (CCRF-CEM): 1130 nM

Structure (SMILES): COc1ccc(C(=O)c2ccc3c(ccn3C)c2)c(OC)c1
IC50 (PC-3): 203 nM | IC50 (Bel-7402): 44 nM | IC50 (MCF7): 85 nM | IC50 (CCRF-CEM): 102 nM | IC50 (MOLT-3): 24 nM | IC50 [1]: 118 nM | IC50 (DU-145): 34 nM

Structure (SMILES): COc1cc(C(=O)c2ccc3sccc3c2)cc(OC)c1OC
IC50 (CCRF-CEM): 303 nM

Structure (SMILES): CC[C@]1(O)C[C@H]2CN(CCc3c([nH]c4ccccc34)[C@@](C(=O)OC)(c3cc4c(cc3OC)N(C=O)[C@H]3[C@@](O)(C(=O)OC)[C@H](OC(C)=O)[C@]5(CC)C=CCN6CC[C@]43[C@@H]65)C2)C1
inhibition (Tubulin (Homo sapiens) [3]): 87%

Structure (SMILES): COc1cc(OC)cc(C(=O)c2ccc3c(ccn3C)c2)c1
IC50 (CCRF-CEM): 1690 nM

Further lines, with some results ahead:

IC50 (PC-3): 201 nM | IC50 (Bel-7402): 201 nM | IC50 (MCF7): 89 nM | IC50 (CCRF-CEM): 56 nM | IC50 (MOLT-3): 20 nM | IC50 (DU-145): 603 nM
Structure (SMILES): CCn1c2ccccc2c2cc(NS(=O)(=O)c3cc(OC)c(OC)c(OC)c3)ccc21
IC50 [1]: 89 nM

IC50 (PC-3): 117 nM | IC50 (Bel-7402): 88 nM | IC50 (MCF7): 44 nM | IC50 (CCRF-CEM): 59 nM | IC50 (MOLT-3): 38 nM | IC50 (DU-145): 103 nM
Structure (SMILES): COc1cc(C(O)c2ccc3c(ccn3C)c2)cc(OC)c1OC (centres undefined)
IC50 [1]: 59 nM

IC50 (CCRF-CEM): 307 nM
Structure (SMILES): COc1cc(C(=O)c2cccc3ccn(C)c23)cc(OC)c1OC

IC50 (PC-3): 103 nM | Activity (Tubulin (Homo sapiens) [2]): Dose-dependent effect | IC50 (Bel-7402): 90 nM | IC50 (MCF7): 26 nM | IC50 (CCRF-CEM): 90 nM | IC50 (MOLT-3): 51 nM | IC50 (DU-145): 39 nM
Structure (SMILES): CCn1c2ccccc2c2cc(C(=O)c3cc(OC)c(OC)c(OC)c3)ccc21
IC50 [1]: 21 nM

IC50 (PC-3): 25 nM | IC50 (Bel-7402): 21 nM | IC50 (MCF7): 9.2 nM | IC50 (CCRF-CEM): 18 nM | IC50 (MOLT-3): 18 nM | IC50 (DU-145): 26 nM
Structure (SMILES): COc1cc(C(=O)c2ccc3c(ccn3C)c2)cc(OC)c1OC
IC50 [1]: 15 nM

IC50 (CCRF-CEM): 192 nM
Structure (SMILES): CCn1c2ccccc2c2cc(C(O)c3cc(OC)c(OC)c(OC)c3)ccc21 (centres undefined)

IC50 (CCRF-CEM): 225 nM
Structure (SMILES): COc1cc(C(=O)c2ccc3[nH]ccc3c2)cc(OC)c1OC

IC50 (CCRF-CEM): 61 nM
Structure (SMILES): CCn1c2ccccc2c2cc(NS(=O)(=O)c3cc(OC)ccc3OC)ccc21

IC50 (PC-3): 75 nM | IC50 (Bel-7402): 27 nM | IC50 (MCF7): 24 nM | IC50 (CCRF-CEM): 30 nM | IC50 (MOLT-3): 18 nM | IC50 (DU-145): 75 nM
Structure (SMILES): COc1cc(C(=O)c2ccc3ccn(C)c3c2)cc(OC)c1OC
IC50 [1]: 27 nM

IC50 (CCRF-CEM): 555 nM
Structure (SMILES): CCn1c2ccccc2c2cc(C(=O)c3ccc(OC)nc3OC)ccc21

IC50 (CCRF-CEM): 57 nM
Structure (SMILES): CCn1c2ccccc2c2cc(NS(=O)(=O)c3ccc(OC)cc3OC)ccc21
